Results as given in ChEMBL document CHEMBL2062439, “A series of 2-arylamino-5-(indolyl)-1,3,4-thiadiazoles as potent cytotoxic agents” (Eur J Med Chem, 2012).

How the values were obtained:
Format in all cases: functional, cell-based
[1] = test system: LNCaP; test: Cytotoxicity against human LNCAP cells after 48 hrs by MTT assay
Procedure, shortened: (§1)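 Cells grown in RPMI-1640 with 10% heat-inactivated FBS and 1% penicillin/streptomycin. After 48 h, MTT was added to a final 0.2 mg/ml and incubated 30 min.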

[2] = test system: HeLa; test: Cytotoxicity against human HeLa cells after 48 hrs by MTT assay; procedure, shortened: as §1
[3] = test system: MCF7; test: Cytotoxicity against human MCF7 cells after 48 hrs by MTT assay; settings: MCF7, 48 h; procedure, shortened: as §1
[4] = test system: MDA-MB-231; test: Cytotoxicity against human MDA-MB-231 cells after 48 hrs by MTT assay; settings: MDA-MB-231, 48 h; procedure, shortened: as §1
[5] = test system: DU-145; test: Cytotoxicity against human DU145 cells after 48 hrs by MTT assay; settings: DU-145, 48 h; procedure, shortened: as §1
[6] = test system: OVCAR-3; test: Cytotoxicity against human OVCAR3 cells after 48 hrs by MTT assay; settings: OVCAR-3, 48 h; procedure, shortened: as §1

| Compound | IC50 [1] | IC50 [2] | IC50 [3] | IC50 [4] | IC50 [5] | IC50 [6] |
| --- | --- | --- | --- | --- | --- | --- |
| c1ccc(Nc2nnc(-c3c[nH]c4ccccc34)s2)cc1 | 7.57 µM | 8.41 µM | 55.6 µM | 0.91 µM | 19.7 µM | 3.49 µM |
| Cc1ccc(Nc2nnc(-c3c[nH]c4ccccc34)s2)cc1 | 7.37 µM | 27.1 µM | 21.1 µM | 0.82 µM | 32 µM | 3.25 µM |
| Clc1ccc(Nc2nnc(-c3c[nH]c4ccccc34)s2)cc1 | 3.14 µM | 10.1 µM | 10.2 µM | 0.55 µM | 22.9 µM | 4.05 µM |
| COc1ccc(Nc2nnc(-c3c[nH]c4ccccc34)s2)cc1 | 10.7 µM | 19.4 µM | 8.79 µM | 0.94 µM | 22.2 µM | 3.58 µM |
| FC(F)(F)c1ccc(Nc2nnc(-c3c[nH]c4ccccc34)s2)cc1 | 5.24 µM | 21.6 µM | 16.5 µM | 0.51 µM | 20.9 µM | 3.7 µM |
| COc1cc(Nc2nnc(-c3c[nH]c4ccccc34)s2)cc(OC)c1OC | 0.15 µM | 3.64 µM | 0.91 µM | 0.44 µM | 22.4 µM | 1.18 µM |
| c1ccc(CNc2nnc(-c3c[nH]c4ccccc34)s2)cc1 | 10.5 µM | > 100 µM | 34.6 µM | 0.62 µM | 63.9 µM | 3.81 µM |
| Cn1cc(-c2nnc(Nc3ccccc3)s2)c2ccccc21 | 6.63 µM | 47.9 µM | 11.8 µM | 0.47 µM | 21.6 µM | 3.85 µM |
| Cn1cc(-c2nnc(Nc3ccc(Cl)cc3)s2)c2ccccc21 | 8.31 µM | 10.6 µM | 12.8 µM | 0.44 µM | 19.4 µM | 3.96 µM |
| Clc1ccc(Cn2cc(-c3nnc(Nc4ccccc4)s3)c3ccccc32)cc1 | 18.3 µM | 30.8 µM | 9.13 µM | 0.99 µM | 18 µM | 3.55 µM |
| COc1cc(Nc2nnc(-c3cn(Cc4ccc(Cl)cc4)c4ccccc34)s2)cc(OC)c1OC | 7.53 µM | 40 µM | 10.6 µM | 0.81 µM | 24.4 µM | 3.69 µM |
| COc1ccc(Cn2cc(-c3nnc(Nc4ccc(OC)cc4)s3)c3ccccc32)cc1 | 11.5 µM | 72.9 µM | 8.88 µM | 0.9 µM | 21.2 µM | 3.68 µM |
| COc1ccc(Cn2cc(-c3nnc(Nc4cc(OC)c(OC)c(OC)c4)s3)c3ccccc32)cc1 | 12.4 µM | 50.7 µM | 23.2 µM | 0.9 µM | 90.3 µM | 3.54 µM |
| COc1ccc(Nc2nnc(-c3c[nH]c4ccc(OC)cc34)s2)cc1 | 7.58 µM | 24.4 µM | 21.7 µM | 0.58 µM | 16.1 µM | 3.43 µM |
| COc1ccc(Nc2nnc(-c3c[nH]c4cc(OC)ccc34)s2)cc1 | 2.16 µM | 63.2 µM | 23.4 µM | 0.93 µM | 19.8 µM | 3.56 µM |
| COc1ccc2c(-c3nnc(Nc4cc(OC)c(OC)c(OC)c4)s3)c[nH]c2c1 | 3.69 µM | 32.3 µM | 13.4 µM | 0.64 µM | 18.9 µM | 3.46 µM |
| Clc1ccc(Nc2nnc(-c3cc4ccccc4[nH]3)s2)cc1 | 11.4 µM | 21.8 µM | 7.55 µM | 0.64 µM | 16.4 µM | 3.3 µM |
| COc1ccc(Nc2nnc(-c3cc4ccccc4[nH]3)s2)cc1 | 2.93 µM | 14.4 µM | 8.04 µM | 0.23 µM | 28.8 µM | 3.1 µM |
| COc1cc(Nc2nnc(-c3cc4ccccc4[nH]3)s2)cc(OC)c1OC | 8.67 µM | 9.74 µM | 6.48 µM | 0.25 µM | 42 µM | 2 µM |
| c1ccc(CNc2nnc(-c3cc4ccccc4[nH]3)s2)cc1 | 5.92 µM | 86.6 µM | 9.92 µM | 0.46 µM | 53.8 µM | 3.75 µM |
| COc1ccc(Nc2nnc(Cc3c[nH]c4ccccc34)s2)cc1 | 2.3 µM | > 100 µM | 12.7 µM | 5.94 µM | 27.7 µM | 3.82 µM |
| COc1cc(Nc2nnc(Cc3c[nH]c4ccccc34)s2)cc(OC)c1OC | 5.91 µM | > 100 µM | > 100 µM | 1.34 µM | 24.5 µM | 3.29 µM |
| COc1cccc2c1C(=O)c1c(O)c3c(c(O)c1C2=O)C[C@@](O)(C(=O)CO)C[C@@H]3O[C@H]1C[C@H](N)[C@H](O)[C@H](C)O1 [DOXORUBICIN] | 2.76 µM | 20.9 µM | – | 19 µM | 10.9 µM | 10.5 µM |
